NPY-Y2 antag: blocks the human neuropeptide Y Y2 receptor; P49146; NPY-Y2 expressing cells, antagonist mode; inhibition, % at 2.7 µM; 0.99% of 140,000 active; in the data active means inhibition above about 17%;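 further: 0% = vehicle with agonist challenge and 100% = reference antagonist with challenge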
Target sequence (P49146 whole entry, looked up): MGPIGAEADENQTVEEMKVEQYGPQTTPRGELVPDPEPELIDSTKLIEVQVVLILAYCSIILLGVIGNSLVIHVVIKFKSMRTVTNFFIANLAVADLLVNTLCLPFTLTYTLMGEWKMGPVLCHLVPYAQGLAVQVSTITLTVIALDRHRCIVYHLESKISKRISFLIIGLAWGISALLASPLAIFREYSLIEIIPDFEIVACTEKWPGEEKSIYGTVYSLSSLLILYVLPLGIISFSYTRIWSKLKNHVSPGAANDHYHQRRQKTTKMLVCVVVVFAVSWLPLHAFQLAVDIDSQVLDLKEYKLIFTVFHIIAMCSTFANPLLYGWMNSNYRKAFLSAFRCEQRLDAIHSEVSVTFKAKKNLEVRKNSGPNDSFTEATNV
NPY-Y1 PAM-ag: potentiates or activates human NPY-Y1 receptor; activation, % at 3.6 µM; NPY-Y1 expressing cells, potentiator/agonist activation; AID 1304; 0.37% of 220,000 active; in the data active means activation above about 33%, passing the limit was not always enough;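 further: cells stimulated with NPY at EC10 then isoproterenol at EC100; 0% = low agonist plus stimulus and 100% = saturating agonist plus stimulus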
Target sequence (P25929 whole entry, looked up): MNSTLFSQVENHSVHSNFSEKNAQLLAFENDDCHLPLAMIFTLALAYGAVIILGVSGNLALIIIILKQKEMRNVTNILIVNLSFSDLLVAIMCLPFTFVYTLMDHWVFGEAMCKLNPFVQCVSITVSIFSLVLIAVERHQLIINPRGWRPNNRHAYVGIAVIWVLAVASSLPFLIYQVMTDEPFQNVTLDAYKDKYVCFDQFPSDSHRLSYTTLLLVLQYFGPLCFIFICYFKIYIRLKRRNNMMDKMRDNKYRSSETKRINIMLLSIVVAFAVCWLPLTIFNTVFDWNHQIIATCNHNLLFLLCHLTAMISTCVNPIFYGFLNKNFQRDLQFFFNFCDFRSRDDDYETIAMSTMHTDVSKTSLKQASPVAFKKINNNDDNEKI
Cl transport mod: KCC2 (human) Cl- transport modulation; Q9H2X9; KCC2 cells, thallium flux FluoZin-2 fluorescence; B-score of Tl+ flux slope (higher = more flux/activation; lower = inhibition) at 10 µM; 2.2% of 190,000 active;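 active means thallium flux slope and its plate-corrected score both differing from the plate sample mean at a set confidence after two filtering rounds, in either direction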;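 further: slope of fluorescence scaled to starting intensity during 10 to 20 s after thallium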
Furin inhibitor: human furin inhibition. inhibition, % at 20 µM or 30 µM. 0.061% of 220,000 active. purified furin, fluorogenic substrate cleavage. P09958; in the data active means inhibition above about 25%
NPY Y1 blocker: antagonists of human neuropeptide Y receptor Y1; P25929; HEK293-CNG Y1 cells, membrane potential fluorescence; NPY at EC95, then isoproterenol; inhibition, % at 3.6 µM; 1% of 200,000 active;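 active means inhibition above the campaign mean inhibition of all tested compounds plus 3 SD, cut at about 20% in these data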;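 further: 0% = DMSO wells given NPY plus isoproterenol and 100% = isoproterenol alone without NPY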
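Material: Y1- and CNG-channel-expressing HEK293 cells / Probe or stimulus: NPY 25 nM then isoproterenol 1 µM plus Ro 20-1724 25 µM / Doses: 3.6 µM single dose, DMSO 0.4% / Schedule: compound incubation 1 h at room temperature, readout 45 min post-stimulation / Signal: membrane potential fluorescence / Benchmarks: isoproterenol-only wells as full block versus NPY-plus-isoproterenol wells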
NPY-Y2 PAM-ag: human NPY-Y2 potentiation or agonism, primary screen; P49146; cells expressing NPY-Y2, potentiator/agonist read-out; activation, % at 3.6 µM; 0.45% of 220,000 active; in the data active means activation above about 27%;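 further: cells stimulated with NPY near EC25 plus isoproterenol at EC100; 0% = vehicle plus submaximal agonist and 100% = vehicle plus saturating agonist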
NPY-Y1 pot conf: confirmation of human NPY-Y1 receptor potentiators or agonists | 20% of 280 active | AID 1546 | shares compounds with NPY-Y1 PAM-ag | activation, % at 3.6 µM | cell-based NPY-Y1 potentiator/agonist assay; in the data active means activation above about 45%;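 further: cells challenged with NPY at its EC10 plus isoproterenol stimulus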
NPY-Y2 counter: potentiates or activates NPY-Y2, counter-screen for NPY-Y1 hits | shares compounds with NPY-Y1 PAM-ag | HEK293-CNG cells, membrane-potential fluorescence (FLIPR), 1536-well | activation, % at 3.6 µM | 20% of 280 active; in the data active means activation above about 33%
NPY-Y1 agonist: human NPY-Y1 agonism as potentiator counter-screen; shares compounds with NPY-Y1 PAM-ag; HEK293 Y1-CNGC, membrane potential fluorescence, agonist mode; activation, % at 3.6 µM; 50% of 280 active; AID 1697;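 active means percent activation above the mean of DMSO-only control wells plus 3 SD of those wells, cut at about 18% in these data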;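 further: cells challenged with isoproterenol plus Ro 20-1724 with no NPY in test wells; Y1 agonism lowers isoproterenol-driven cAMP and reduces probe fluorescence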
NPY-Y2 ag: counter-screen for NPY-Y1 potentiators or agonists: agonists of NPY-Y2. shares compounds with NPY-Y1 PAM-ag. HEK293 Y2-CNGC, membrane potential fluorescence, agonist mode. activation, % at 3.6 µM. 67% of 280 active;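 active means activation above the solvent-only control wells' mean plus 3 SD, cut at about 11% in these data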;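 further: 0% = DMSO with isoproterenol and 100% = 40 nM NPY maximal response; agonism lowers cAMP so well fluorescence drops in active wells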
CNGC counter: counter-screen for NPY-Y1 potentiators or agonists: CNG channel inhibitors | shares compounds with NPY-Y1 PAM-ag | 42% of 280 active | HEK293-CNG parental, isoproterenol cAMP, membrane potential fluorescence | inhibition, % at 3.6 µM;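 active means inhibition above the mean of stimulated solvent-only control wells plus 3 SD, cut at about 22% in these data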;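 further: 0% = isoproterenol-stimulated DMSO wells and 100% = unstimulated DMSO wells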
KCC2 secondary: confirmation of human KCC2 transport modulators. shares compounds with Cl transport mod. HEK293-KCC2, thallium flux, FluoZin2 fluorescence; stronger effect = higher value. normalised thallium flux (F/F0 slope) at 10 µM. 15% of 3,700 active. AID 1713;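 active means thallium flux slope above the same plate's solvent-only control mean plus 3 SD; inconclusive means the two replicate wells disagree; inactive means no significant difference from solvent-only control wells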
KCC2 bumet counter: thallium flux persisting under bumetanide in KCC2 cells, counter-screen secondary assay. normalized thallium flux at 10 µM. HEK293-KCC2 + bumetanide/ouabain, thallium flux FluoZin2; stronger effect = higher value. AID 1714. 49% of 3,700 active. shares compounds with Cl transport mod;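 active means thallium entry rate above the same plate's blocked-transporter control wells by more than 3 SD; inconclusive means the two repeat wells disagree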;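 further: raw slope of fluorescence over initial fluorescence between 10 and 20 s after thallium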
KCC2 secondary2: KCC2 (human) modulation, second secondary assay. shares compounds with Cl transport mod. HEK293-KCC2, thallium flux FluoZin2 fluorescence; actives lie on both sides; F/F0 rise rate, 10–20 s post-thallium. 23% of 3,700 active. normalized thallium flux at 10 µM;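 active means thallium flux slope more than 3 SD above or below the plate's solvent-only control mean, mostly below; inconclusive means the two repeat wells disagreed; inactive means no significant shift from solvent-only controls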;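 further: raw slope with 0.1% DMSO as baseline and bumetanide as block control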
HEK counter1: parental HEK flux effect, counter-screen; AID 1716; 46% of 3,700 active; HEK293 parental cells, thallium flux FluoZin2, ouabain; baseline-ratio fluorescence slope, 10–20 s after thallium; shares compounds with Cl transport mod; thallium flux rate (normalised fluorescence) at 10 µM;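 active means thallium flux rate significantly above the same plate's solvent-only control wells, beyond their mean plus 3 SD; inconclusive means the two replicate wells gave conflicting results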
KCC2 ouabain: modulates human KCC2 on retest with ouabain; raw Tl+ flux slope (below DMSO = inhibition, above = activation) at 10 µM; 48% of 3,700 active; AID 1717; HEK293-KCC2, thallium flux FluoZin2 fluorescence; bidirectional: low = inhibitor, high = activator; shares compounds with Cl transport mod;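 active means thallium flux slope beyond 3 SD from same-plate DMSO control mean in most replicates, usually higher, sometimes lower; inconclusive means repeat tests gave conflicting results; inactive means no significant difference from controls in most replicates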;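 further: slope of initial-normalized fluorescence between seconds 10 and 20 after thallium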
HEK293 Tl flux2: acts in parental HEK cells, second KCC2 counter-screen. shares compounds with Cl transport mod. HEK293 parental, thallium flux FluoZin-2 fluorescence slope. thallium flux slope at 10 µM. 33% of 3,700 active;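 active means thallium flux slope above the same plate's solvent-control mean plus 3 SD in both duplicate wells; inconclusive means duplicate wells that disagreed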;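 further: run without ouabain in cells lacking the KCC2 cotransporter; slope of fluorescence scaled to its starting value between 10 and 20 s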
Starred values were filed as active, the others as inactive; u = inconclusive; x = not tested or not shown. The list is not random: actives were taken first. Their share in the collection is about 3.7%.

SMILES | NPY-Y2 antag | NPY-Y1 PAM-ag | Cl transport mod | Furin inhibitor | NPY Y1 blocker | NPY-Y2 PAM-ag | NPY-Y1 pot conf | NPY-Y2 counter | NPY-Y1 agonist | NPY-Y2 ag | CNGC counter | others
COC(=O)n1c(=O)oc2ccccc21 | 2 | 4 | x | -14 | -3 | 13 | x | x | x | x | x
O=C(NC(=S)N1CCN(c2ccc([N+](=O)[O-])cc2)CC1)c1ccccc1Cl | x | -7 | 0.62 | -15 | 2 | -16 | x | x | x | x | x
COC(=O)c1ccccc1NC(=S)NC(=O)COc1ccc(C)cc1 | 10 | -30 | 3.2 | -30 | 14 | -36 | x | x | x | x | x
O=C(Cc1ccccc1)N/N=C/c1ccc([N+](=O)[O-])s1 | 1 | 10 | x | -9 | 2 | 7 | x | x | x | x | x | KCC2 secondary=0.0078;KCC2 bumet counter=u;KCC2 secondary2=0.031;HEK counter1=u;KCC2 ouabain=0.02;HEK293 Tl flux2=u
O=C(NCCCCNC(=O)c1ccc(Cl)s1)c1ccc(Cl)s1 | -1 | -16 | 0.2 | -10 | 4 | 11 | x | x | x | x | x
Cc1cc(C)c(C#N)c(N2CCN(Cc3ccccc3)CC2)n1 | 0 | 78* | -3.7* | -9 | 2 | 0 | -13 | -8 | -16 | 5 | -2 | KCC2 secondary=0.017;KCC2 bumet counter=0.0042;KCC2 secondary2=u;HEK counter1=0.0067;KCC2 ouabain=0.014;HEK293 Tl flux2=0.0098
O=C1/C(=C/c2ccc(O)cc2)SC(=S)N1Cc1cccnc1 | 1 | -10 | 0.9 | -7 | -1 | -14 | x | x | x | x | x
CC(=O)Nc1nc(-c2ccccc2)c(-c2ccccc2)o1 | 2 | 12 | -1.7 | -5 | -3 | -8 | x | x | x | x | x
CCN(Cc1ccncc1)C(=O)CCc1nnc(CCc2ccc(OC)cc2)o1 | x | 14 | 0.34 | -20 | 3 | 6 | x | x | x | x | x
CCCn1nc([N+](=O)[O-])c(C(C#N)c2nc3ccccc3s2)c(Cl)c1=O (stereo unspecified) | 4 | 59* | -6.1* | -5 | -7 | 27 | 20 | 21 | 17 | 32* | 17 | KCC2 secondary=0.0067;KCC2 bumet counter=0.0059*;KCC2 secondary2=u;HEK counter1=0.0058*;KCC2 ouabain=0.011*;HEK293 Tl flux2=0.0081*
CC1CCN(CC(O)COC2CC(C)CCC2C(C)C)CC1 (stereo unspecified) | x | 41* | 0.036 | -15 | 10 | -4 | 4 | 5 | -7 | 16* | -9
Cc1nn(C)c2ncc(C(N)=O)c(Oc3ccc(Cl)cc3)c12 | x | 17 | x | -10 | x | 4 | x | x | x | x | x
O=C1c2oc3ccc(F)cc3c(=O)c2C(c2ccc(F)cc2)N1CCCN1CCOCC1 (stereo unspecified) | 2 | -1 | 0.23 | -10 | 0 | -8 | x | x | x | x | x
CCN(CC)S(=O)(=O)c1cc(NC(=O)Cn2ncc(Cl)c(Cl)c2=O)ccc1C | x | 44* | x | -18 | x | 32 | 36 | 19 | 22* | 18* | 27*
Cc1ccc(N2C(=S)NC3c4cc(Cl)ccc4OC2(C)C3C(=O)N(C)C)cc1 (stereo unspecified) | x | 35* | 0.6 | -23 | -6 | 26 | 74* | 44* | 51* | 47* | 51*
N#Cc1c(-n2cccc2/C=N/O)sc2c1CCCC2 | 3 | 44* | x | -19 | 4 | 15 | 2 | -2 | -2 | 3 | -2
CCc1nnc(N2C(=O)c3cccc4cccc(c34)C2=O)s1 | -1 | 9 | 0.99 | 0 | 0 | 4 | x | x | x | x | x
O=C(Nc1cccnc1)c1ccc(COc2cc(Cl)ccc2Cl)o1 | 2 | 54* | -5.2* | -19 | -10 | 6 | 18 | 8 | 14 | 16* | 18 | KCC2 secondary=0.0063;KCC2 bumet counter=0.0051;KCC2 secondary2=u;HEK counter1=0.0081;KCC2 ouabain=0.016*;HEK293 Tl flux2=0.0099
O=C(CSc1nc2cc(C(F)(F)F)ccc2n1Cc1ccccc1)NC1CCS(=O)(=O)C1 (stereo unspecified) | 2 | 48* | 5.2* | -2 | -10 | 32 | 91* | 63* | 78* | 53* | 72* | KCC2 secondary=0.0074;KCC2 bumet counter=0.0077*;KCC2 secondary2=0.031;HEK counter1=0.011*;KCC2 ouabain=0.02;HEK293 Tl flux2=u
